This is a sample that favours compounds with a hit; in the whole collection about 3.7% have one here.
Cl transport mod – KCC2 cotransporter modulators, thallium flux, primary screen, cell-based, HEK293 KCC2, FluoZin-2 fluorescence, MLSMR. KCC2 cells, thallium flux FluoZin-2 fluorescence. B-score of Tl+ flux slope (higher = more flux/activation; lower = inhibition) at 10 µM. 190,000 compounds, 2.2% hits. Solute carrier family 12 member 5 (Homo sapiens), Q9H2X9;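 active means thallium flux slope and its plate-corrected score both differing from the plate sample mean at a set confidence after two filtering rounds, in either direction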;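 further: slope of fluorescence scaled to starting intensity during 10 to 20 s after thallium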
Target sequence (Q9H2X9 whole entry, looked up): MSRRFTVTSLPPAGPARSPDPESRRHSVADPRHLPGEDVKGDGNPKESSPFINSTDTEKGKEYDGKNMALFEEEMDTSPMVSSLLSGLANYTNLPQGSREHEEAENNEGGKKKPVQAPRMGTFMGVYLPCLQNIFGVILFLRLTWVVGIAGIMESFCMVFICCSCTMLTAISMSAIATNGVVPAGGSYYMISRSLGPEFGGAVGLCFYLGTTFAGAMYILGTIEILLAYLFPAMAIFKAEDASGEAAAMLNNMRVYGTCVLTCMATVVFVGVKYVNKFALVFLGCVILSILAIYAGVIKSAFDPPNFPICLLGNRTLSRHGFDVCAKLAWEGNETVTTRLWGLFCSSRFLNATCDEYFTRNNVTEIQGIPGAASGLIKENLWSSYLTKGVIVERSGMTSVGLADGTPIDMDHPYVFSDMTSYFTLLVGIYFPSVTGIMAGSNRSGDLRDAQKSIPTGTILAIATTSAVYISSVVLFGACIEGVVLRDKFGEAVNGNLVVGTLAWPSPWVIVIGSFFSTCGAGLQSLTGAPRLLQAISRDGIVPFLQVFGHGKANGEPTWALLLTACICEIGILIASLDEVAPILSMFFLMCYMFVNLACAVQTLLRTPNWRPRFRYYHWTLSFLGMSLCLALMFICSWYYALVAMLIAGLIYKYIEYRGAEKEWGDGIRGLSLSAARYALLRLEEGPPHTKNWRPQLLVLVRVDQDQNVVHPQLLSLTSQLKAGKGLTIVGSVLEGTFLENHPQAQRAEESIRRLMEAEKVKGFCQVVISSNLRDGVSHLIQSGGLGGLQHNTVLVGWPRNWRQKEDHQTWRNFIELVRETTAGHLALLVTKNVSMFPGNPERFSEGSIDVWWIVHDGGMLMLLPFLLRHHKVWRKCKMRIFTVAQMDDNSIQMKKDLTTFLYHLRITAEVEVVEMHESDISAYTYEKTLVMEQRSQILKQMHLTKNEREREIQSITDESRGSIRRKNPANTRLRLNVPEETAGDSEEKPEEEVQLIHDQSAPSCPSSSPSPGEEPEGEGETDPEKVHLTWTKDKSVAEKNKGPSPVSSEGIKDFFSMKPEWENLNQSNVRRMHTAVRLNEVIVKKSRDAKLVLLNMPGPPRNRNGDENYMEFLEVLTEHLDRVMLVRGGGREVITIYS
NPY-Y1 antag – NPY-Y1 receptor antagonists, primary screen, cell-based. Neuropeptide Y receptor type 1 (Homo sapiens), P25929. HEK293-CNG Y1 cells, membrane potential fluorescence; NPY at EC95, then isoproterenol. inhibition, % at 3.6 µM. 200,000 compounds, 1% hits;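 active means inhibition above the campaign mean inhibition of all tested compounds plus 3 SD, cut at about 20% in these data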;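 further: 0% = DMSO wells given NPY plus isoproterenol and 100% = isoproterenol alone without NPY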
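Material: HEK293 Y1/CNG channel cell line | Also added: NPY (25 nM), isoproterenol (1 µM), Ro 20-1724 (25 µM) | Compound: One concentration, 3.6 µM, in 0.4% DMSO | Schedule: 3 h dye uptake, 1 h room-temperature compound, 45 min post-isoproterenol | Signal: Membrane-potential fluorescent dye readout | Read-out: % inhibition of NPY effect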
Furin inh – human furin inhibitors, primary screen, biochemical, fluorescence intensity; P09958; purified furin, fluorogenic substrate cleavage; inhibition, % at 20 µM or 30 µM; 220,000 compounds, 0.061% hits; in the data active means inhibition above about 25%
NPY2 pot ag – NPY-Y2 potentiators or agonists, primary screen, cell-based | activation, % at 3.6 µM | 220,000 compounds, 0.45% hits | cells expressing NPY-Y2, potentiator/agonist read-out | AID 1359, 2008 | Neuropeptide Y receptor type 2 (Homo sapiens), P49146; in the data active means activation above about 27%;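 further: cells stimulated with NPY near EC25 plus isoproterenol at EC100; 0% = vehicle plus submaximal agonist and 100% = vehicle plus saturating agonist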
NPY-Y1 PAM-ag – NPY-Y1 receptor potentiators or agonists, primary screen, cell-based. Neuropeptide Y receptor type 1 (Homo sapiens), P25929. NPY-Y1 expressing cells, potentiator/agonist activation. activation, % at 3.6 µM. 220,000 compounds, 0.37% hits. AID 1304, 2008; in the data active means activation above about 33%, passing the limit was not always enough;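 further: cells stimulated with NPY at EC10 then isoproterenol at EC100; 0% = low agonist plus stimulus and 100% = saturating agonist plus stimulus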
NPY-Y2 antag – NPY-Y2 receptor antagonists, primary screen, cell-based; Neuropeptide Y receptor type 2 (Homo sapiens), P49146; NPY-Y2 expressing cells, antagonist mode; inhibition, % at 2.7 µM; 140,000 compounds, 0.99% hits; in the data active means inhibition above about 17%;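 further: 0% = vehicle with agonist challenge and 100% = reference antagonist with challenge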
An asterisk follows results filed as active.

Cc1cc(C)c2c(N)c(C(=O)c3ccccc3)sc2n1 was read as Cl transport mod 0.766, Furin inh -22.8, NPY2 pot ag 5.6 and NPY-Y1 PAM-ag -5.5.
For COc1ccc(/C=N/n2c(-c3cccs3)n[nH]c2=S)cc1 the results were Cl transport mod 30.7*, NPY-Y1 antag 1.8, Furin inh -24.4, NPY2 pot ag 0.5, NPY-Y1 PAM-ag 25.8 and NPY-Y2 antag 1.4.
`NC(=O)C1CCN(CC(=O)N2N=CCC2c2ccccc2)CC1` (configuration not stated) gave Cl transport mod 0.0506, NPY-Y1 antag -3.9, Furin inh -22.1, NPY2 pot ag -4.3 and NPY-Y1 PAM-ag 15.1.
Cc1ccc(Nc2c(-c3ccc(N4CCOCC4)cc3)nc3ncccn23)c(C)c1 was read as Cl transport mod 0.03, NPY-Y1 antag -9.7, Furin inh -3.7, NPY2 pot ag 67.2*, NPY-Y1 PAM-ag 57.5* and NPY-Y2 antag -5.2.
`CCOC(=O)c1c(/N=C/C2=C(O)CCCC2=O)sc(C)c1C` gave Cl transport mod -2.89, NPY-Y1 antag 6.0, Furin inh 28.0*, NPY2 pot ag -0.4, NPY-Y1 PAM-ag -4.0 and NPY-Y2 antag 4.9.
For C=CCSc1nc(N)c(C#N)c(-c2ccc(C)cc2)c1C#N the results were Cl transport mod -0.748, NPY-Y1 antag -12.0, Furin inh 16.3, NPY2 pot ag 45.1*, NPY-Y1 PAM-ag 44.8* and NPY-Y2 antag -6.8.
`N#Cc1c(-c2ccncc2)c2c([nH]c1=S)CCCC2` gave Cl transport mod -1.05, NPY-Y1 antag 0.9, Furin inh -15.0, NPY2 pot ag -9.1, NPY-Y1 PAM-ag -9.3 and NPY-Y2 antag 0.1.
Screening O=C(CSc1ccccc1)N(c1ccc(Br)cc1)c1nccs1 returned Cl transport mod -1.38, NPY-Y1 antag 12.7, Furin inh -6.5, NPY2 pot ag -1.9, NPY-Y1 PAM-ag 3.7 and NPY-Y2 antag 3.9.
For Cc1ccc(NC(=O)CSc2nc3ccccc3c(=O)n2CCCN2CCCCC2)cc1C the results were Cl transport mod 0.0307, NPY-Y1 antag 38.1*, Furin inh -20.1, NPY2 pot ag -54.2, NPY-Y1 PAM-ag -96.5 and NPY-Y2 antag 33.5*.
`CN1CCN(C(=O)CCc2nc3ccccc3n2-c2ccccc2)CC1` gave Cl transport mod -0.509, NPY-Y1 antag 2.8, Furin inh -23.7, NPY2 pot ag 8.3, NPY-Y1 PAM-ag -11.3 and NPY-Y2 antag 0.8.
For CCN(CC)C(=S)Sc1c(-c2ccccc2)c2cc(Cl)ccc2[nH]c1=O the results were Cl transport mod 2.21, NPY-Y1 antag 2.8, Furin inh -10.9, NPY2 pot ag -4.8, NPY-Y1 PAM-ag -21.2 and NPY-Y2 antag 2.2.
COc1ccc2c(c1)C(C)CC(C)(C)N2C(=O)CSc1nc2ccccc2s1 (configuration not stated) was read as NPY-Y1 antag 35.1*, Furin inh 15.7, NPY2 pot ag -5.4, NPY-Y1 PAM-ag -26.0 and NPY-Y2 antag 28.6*.
Screening N#CC1=C(N)NC(SCC(=O)Nc2ccc(Br)cc2)=C(C#N)C12CCCCC2 returned Cl transport mod -4.91*, NPY-Y1 antag 2.8, Furin inh -6.4, NPY2 pot ag 24.6, NPY-Y1 PAM-ag 34.9 and NPY-Y2 antag -3.8.
For N#C/C(=C/c1ccc(F)cc1)c1nnc(NC(=O)c2ccccc2)s1 the results were Cl transport mod -0.0993, Furin inh -11.7, NPY2 pot ag -2.4 and NPY-Y1 PAM-ag 5.6.
CCC(C)NC(=O)c1ccccc1-c1nc2ccccc2[nH]1 (configuration not stated) was read as Cl transport mod -0.0893, NPY-Y1 antag 10.1, Furin inh -38.3, NPY2 pot ag -1.6 and NPY-Y1 PAM-ag 4.9.
For O=c1nc(Nc2ccccc2)oc2ccccc12 the results were Cl transport mod 0.218, Furin inh -9.4, NPY2 pot ag 2.4 and NPY-Y1 PAM-ag 7.7.
Screening COc1ccc(CNC(=O)CNS(=O)(=O)c2ccc(Cl)cc2)cc1 returned Cl transport mod 0.355, NPY-Y1 antag -1.6, Furin inh -12.2, NPY2 pot ag 2.2, NPY-Y1 PAM-ag -2.8 and NPY-Y2 antag 0.7.
For Cc1nn(Cc2n[nH]c(=S)n2Cc2ccccc2)c(C)c1Cl the results were Cl transport mod 0.00327, NPY-Y1 antag -5.1, Furin inh 19.0, NPY2 pot ag 3.7, NPY-Y1 PAM-ag 8.6 and NPY-Y2 antag 0.6.
For CC1CC(C)(C)NC(=S)N1CCC(=O)NCCc1ccc(Cl)cc1 (configuration not stated) the results were Cl transport mod -0.218, NPY-Y1 antag -5.3, Furin inh -32.6, NPY2 pot ag -9.5 and NPY-Y1 PAM-ag -19.9.
`CCCn1c(N)c(C(=S)NC(=O)C2CC2)c(=O)n(C)c1=O` gave Cl transport mod 14.1*, NPY-Y1 antag 2.1, Furin inh -3.3, NPY2 pot ag -9.0, NPY-Y1 PAM-ag -21.9 and NPY-Y2 antag 4.2.
CCCCN(CCCC)C(=S)N/N=C/c1c(C)[nH]n(-c2ccccc2)c1=O was read as Cl transport mod 22.9*, NPY-Y1 antag 1.4, Furin inh 7.0, NPY2 pot ag -2.8, NPY-Y1 PAM-ag 6.2 and NPY-Y2 antag 1.5.
For CC(C)(C)Sc1ccccc1S(=O)(=O)C(C)(C)C the results were Cl transport mod -1.15, Furin inh -12.8, NPY2 pot ag -5.8 and NPY-Y1 PAM-ag -6.8.
For CCN(CC)S(=O)(=O)c1ccc2[nH]cc(C(=O)NCCCN3CCCCC3)c(=O)c2c1 the results were Cl transport mod 1.01, NPY-Y1 antag -3.9, Furin inh -9.9, NPY2 pot ag -2.2, NPY-Y1 PAM-ag -7.0 and NPY-Y2 antag 1.6.
N#C/C(=N\Nc1cccc(C(F)(F)F)c1)C(=O)c1csc(-c2cccnc2)n1 was read as Cl transport mod -6.13*, Furin inh -0.5, NPY2 pot ag 3.0 and NPY-Y1 PAM-ag 30.0.
Screening CCCc1cc(C(=O)NNC(=S)NC(C)c2ccccc2)cs1 (configuration not stated) returned Cl transport mod -1.6, NPY-Y1 antag 1.3, Furin inh -13.3, NPY2 pot ag -0.2, NPY-Y1 PAM-ag -10.8 and NPY-Y2 antag 4.9.
CC(C)n1c(-c2ccc(C(C)(C)C)cc2)n[nH]c1=S was read as Cl transport mod 37*, NPY-Y1 antag 2.0, Furin inh -11.5, NPY2 pot ag -0.2, NPY-Y1 PAM-ag -42.2 and NPY-Y2 antag 6.5.
COc1ccc(OC)c(NC(=O)C(=O)NNC(=O)COc2ccc(Br)cc2C)c1 was read as Cl transport mod 91*, NPY-Y1 antag 6.5, Furin inh 1.9, NPY2 pot ag -17.6 and NPY-Y1 PAM-ag -6.3.
O=C(C(Sc1ccccc1)c1ccccc1)N1CCN(c2ccccc2F)CC1 (configuration not stated) was read as Cl transport mod -0.858, NPY-Y1 antag 35.7*, Furin inh -10.0, NPY2 pot ag -10.4, NPY-Y1 PAM-ag -10.2 and NPY-Y2 antag 20.0*.
